Data as given in ChEMBL document CHEMBL3603837, “Indole Glucocorticoid Receptor Antagonists Active in a Model of Dyslipidemia Act via a Unique Association with an Agonist Binding Site” (J Med Chem, 2015).
Activity calls are given as the source filed them. The calls are words filed in the database; no cut-off is given here.

Legend:
[1] = target: T1, Glucocorticoid receptor (Homo sapiens, UniProt P04150); test: Displacement of [3H]-dexamethasone from human glucocorticoid receptor expressed in HEK293 cells by scintillation counting based radioligand competition binding assay; assay type: cell-based
T1 sequence (P04150 whole entry): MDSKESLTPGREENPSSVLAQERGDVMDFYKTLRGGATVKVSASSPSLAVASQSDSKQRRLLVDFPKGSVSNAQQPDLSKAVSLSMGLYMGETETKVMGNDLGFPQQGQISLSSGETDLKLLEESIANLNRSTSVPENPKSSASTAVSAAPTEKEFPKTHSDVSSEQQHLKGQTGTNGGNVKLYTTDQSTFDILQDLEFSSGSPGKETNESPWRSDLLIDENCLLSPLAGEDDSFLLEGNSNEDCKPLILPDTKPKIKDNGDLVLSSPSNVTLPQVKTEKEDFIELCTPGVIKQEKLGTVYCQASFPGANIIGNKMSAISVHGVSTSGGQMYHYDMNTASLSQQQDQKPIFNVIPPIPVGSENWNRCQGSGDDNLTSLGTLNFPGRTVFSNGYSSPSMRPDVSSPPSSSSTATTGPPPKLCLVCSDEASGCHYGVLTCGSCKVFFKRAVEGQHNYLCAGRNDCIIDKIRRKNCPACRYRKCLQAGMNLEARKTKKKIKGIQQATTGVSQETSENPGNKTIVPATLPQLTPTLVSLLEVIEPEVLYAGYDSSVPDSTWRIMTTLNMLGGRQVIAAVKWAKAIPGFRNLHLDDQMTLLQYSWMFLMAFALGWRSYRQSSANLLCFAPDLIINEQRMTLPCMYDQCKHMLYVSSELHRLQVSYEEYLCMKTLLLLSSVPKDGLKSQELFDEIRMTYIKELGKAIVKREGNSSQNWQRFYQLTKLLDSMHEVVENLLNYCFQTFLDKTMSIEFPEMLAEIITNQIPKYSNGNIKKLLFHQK

[2] = target: T2, Estrogen receptor (Homo sapiens) (UniProt P03372); test: Binding affinity to human estrogen receptor expressed in HEK293 cells by scintillation counting based radioligand competition binding assay; assay type: cell-based
T2 sequence (whole entry): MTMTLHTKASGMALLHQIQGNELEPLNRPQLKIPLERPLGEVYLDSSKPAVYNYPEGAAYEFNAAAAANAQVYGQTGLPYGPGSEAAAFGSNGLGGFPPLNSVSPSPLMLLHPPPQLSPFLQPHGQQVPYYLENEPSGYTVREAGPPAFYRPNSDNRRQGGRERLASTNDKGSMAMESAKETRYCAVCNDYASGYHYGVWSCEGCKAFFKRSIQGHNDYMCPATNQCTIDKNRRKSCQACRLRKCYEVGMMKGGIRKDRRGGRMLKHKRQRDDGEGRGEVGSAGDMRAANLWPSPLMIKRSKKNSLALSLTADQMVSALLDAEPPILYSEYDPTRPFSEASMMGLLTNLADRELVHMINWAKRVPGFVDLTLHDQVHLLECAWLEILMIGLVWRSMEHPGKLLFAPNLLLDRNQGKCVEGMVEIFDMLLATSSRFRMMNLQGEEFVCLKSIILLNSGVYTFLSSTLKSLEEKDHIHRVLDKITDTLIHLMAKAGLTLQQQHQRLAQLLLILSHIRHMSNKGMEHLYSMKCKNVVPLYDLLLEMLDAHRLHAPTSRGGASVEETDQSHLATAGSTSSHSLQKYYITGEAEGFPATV

[3] = target: T3, Glucocorticoid receptor (Rattus norvegicus, UniProt P06536); test: Antagonist activity against glucocorticoid receptor in rat H4-IIE cells assessed as inhibition of dexamethasone-induced receptor transactivation pre-incubated for 1 hr before dexamethasone addition and measured 24 hrs post dexamethasone stimulation by tyrosine aminotransferase enzyme assay; assay type: cell-based
T3 sequence (P06536 whole entry): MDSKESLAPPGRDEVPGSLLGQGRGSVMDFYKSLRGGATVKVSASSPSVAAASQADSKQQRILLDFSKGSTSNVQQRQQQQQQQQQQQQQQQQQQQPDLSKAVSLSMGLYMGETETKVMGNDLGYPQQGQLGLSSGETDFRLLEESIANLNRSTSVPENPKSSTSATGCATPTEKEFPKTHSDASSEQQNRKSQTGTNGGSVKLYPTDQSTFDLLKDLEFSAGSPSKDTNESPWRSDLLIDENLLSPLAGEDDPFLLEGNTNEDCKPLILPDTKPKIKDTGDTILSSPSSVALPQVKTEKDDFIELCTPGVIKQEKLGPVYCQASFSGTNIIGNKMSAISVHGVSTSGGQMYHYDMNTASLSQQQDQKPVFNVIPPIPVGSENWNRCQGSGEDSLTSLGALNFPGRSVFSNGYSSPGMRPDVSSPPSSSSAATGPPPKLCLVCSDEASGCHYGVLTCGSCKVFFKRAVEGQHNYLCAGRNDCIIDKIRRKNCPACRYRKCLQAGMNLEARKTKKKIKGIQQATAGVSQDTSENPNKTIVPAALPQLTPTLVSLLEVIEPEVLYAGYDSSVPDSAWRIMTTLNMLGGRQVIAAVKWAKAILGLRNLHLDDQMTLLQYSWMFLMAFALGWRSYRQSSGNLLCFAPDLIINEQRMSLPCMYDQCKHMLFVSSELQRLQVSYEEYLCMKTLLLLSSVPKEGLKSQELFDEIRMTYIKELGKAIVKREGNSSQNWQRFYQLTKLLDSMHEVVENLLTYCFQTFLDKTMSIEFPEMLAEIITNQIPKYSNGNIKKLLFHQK

[4] = target: T4, Glucocorticoid receptor (Rattus norvegicus) (UniProt P06536); test: Agonist activity at glucocorticoid receptor in rat H4-IIE cells assessed as receptor transactivation incubated for 24 hrs by tyrosine aminotransferase enzyme assay; assay type: cell-based
T4 sequence (whole entry): T3 sequence (P06536 whole entry)
Method in brief: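 Rat hepatoma H4IIEC3 cells grown in DMEM with 10% FBS, plated at 100000 cells/well overnight at 37 °C, 5% CO2, then switched to DMEM/F12 with 5% CS-FBS for 24 h. Test compounds at about 0.09 nM–25 μM for 24 h. Lysates given TAT substrate (4.74 mM L-tyrosine, 13.3 mM α-ketoglutarate, pH 7.6) for 2 h at 37 °C, then KOH. A340 read against a standard curve; EC50 from four-parameter logistic fit.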

[5] = target: T5, Glucocorticoid receptor (Homo sapiens) (UniProt P04150); test: Displacement of [3H]-dexamethasone from human glucocorticoid receptor expressed in HEK293 cells at 10 uM by scintillation counting based radioligand competition binding assay; assay type: cell-based
T5 sequence (whole entry): T1 sequence (P04150 whole entry)
Method in brief: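 Competition binding with 0.3 nM [3H]-dexamethasone and 20 μg 293-GR lysate per well; nonspecific binding defined with 0.5 μM dexamethasone. Incubated overnight at 4 °C, free ligand removed with charcoal–dextran, then scintillation counting. Percent inhibition at 10 μM was calculated.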

[6] = target: T1, Glucocorticoid receptor; test: Antagonist activity against glucocorticoid receptor (unknown origin) expressed in HEK293 cells by GRE-dependent luciferase reporter gene assay; assay type: cell-based
[7] = target: T5, Glucocorticoid receptor (Homo sapiens); test: Agonist activity at glucocorticoid receptor (unknown origin) expressed in HEK293 cells by GRE-dependent luciferase reporter gene assay; assay type: cell-based
[8] = system: Syrian golden hamster; test: Reduction in LDL level in high fat and high cholesterol diet fed Syrian golden hamster at 30 mg/kg, po qd for 14 days; assay type: functional; conditions: Mesocricetus auratus, 336 h
Method in brief: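 Groups of Syrian golden hamsters (n = 6) kept on a high fat, high cholesterol diet for 14 days, dosed orally at 30 mg/kg once daily. Plasma HDL and LDL compared against untreated HFHC controls; mean with standard errors.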

Row | Structure (SMILES) | Ki [1] [nM] | Activity [2] | IC50 [3] [nM] | Activity [4] | Activity [5] | IC50 [6] [nM] | Activity [7] | inhibition in vivo at 30 mg/kg [8] [%]
1 | CS(=O)(=O)Nc1cccc2c(-c3ccc(F)cc3)c[nH]c12 | 94.6 | inactive | – | – | – | – | – | –
2 | COc1cc(F)ccc1-c1c(CN(C)Cc2ccccc2)[nH]c2c(NS(C)(=O)=O)cc(C(C)(C)C)cc12 | – | inactive | 14.4 | inactive | – | – | – | –
3 | COc1cc(F)ccc1-c1c(CN(C)Cc2ccccc2)[nH]c2c(N)cc(F)cc12 | – | inactive | – | – | inactive | – | – | –
4 | COc1cc(NS(C)(=O)=O)c2[nH]c(C)c(-c3cc(F)ccc3OC)c2c1 | 115 | inactive | – | – | – | – | – | –
5 | CS(=O)(=O)Nc1cccc2cc[nH]c12 | 50 | inactive | – | – | – | – | – | –
6 | COc1ccc(F)cc1-c1c(-c2ccccc2)[nH]c2c(NS(C)(=O)=O)cccc12 | 53.7 | inactive | – | – | – | – | – | –

Further lines, with some results ahead:

Row | Ki [1] [nM] | Activity [2] | IC50 [3] [nM] | Activity [4] | Activity [5] | IC50 [6] [nM] | Activity [7] | Structure (SMILES) | inhibition in vivo at 30 mg/kg [8] [%]
7 | 39.8 | inactive | – | – | – | – | – | COc1cc(NS(C)(=O)=O)c2[nH]c(C)c(-c3ccccc3)c2c1 | –
8 | 5.04 | inactive | 76 | – | – | 180 | – | CS(=O)(=O)Nc1cccc2c(-c3cccc(Cl)c3)c[nH]c12 | –
9 | 1.32 | inactive | 63.4 | inactive | – | 22 | inactive | COc1cc(F)ccc1-c1c(C)[nH]c2c(NS(C)(=O)=O)cc(F)cc12 | –
10 | 0.543 | inactive | 292 | inactive | – | 7.54 | inactive | COc1cc(F)ccc1-c1c(Cc2ccccc2)[nH]c2c(NS(C)(=O)=O)cc(C(C)C)cc12 | –
11 | 3.06 | inactive | 1180 | – | – | 235 | – | COc1ccccc1-c1c[nH]c2c(NS(C)(=O)=O)cccc12 | –
12 | 5.45 | inactive | 1250 | inactive | – | 143 | inactive | COc1ccc(Cl)cc1-c1c[nH]c2c(NS(C)(=O)=O)cccc12 | –
13 | 1.22 | inactive | 10.6 | inactive | – | 2.76 | inactive | COc1cc(F)ccc1-c1c(CN(C)Cc2ccccc2)[nH]c2c(NS(C)(=O)=O)cc(C(C)C)cc12 | 74
